Source: ChEMBL document CHEMBL1667769, “Sodium [2'-[(cyclopropanecarbonyl-ethyl-amino)-methyl]-4'-(6-ethoxy-pyridin-3-yl)-6-methoxy-biphenyl-3-yl]-acetate (AM432): a potent, selective prostaglandin D2 receptor antagonist” (Bioorg Med Chem Lett, 2011)

Experiments:
[1] = molecular target: T1, Prostaglandin D2 receptor 2 (Homo sapiens, UniProt Q9Y5Y4); test: Displacement of [3H]PGD2 from human CRTh2 receptor expressed in 293 cells by liquid scintillation counting; assay type: cell-based, HEK293
T1 sequence (Q9Y5Y4 whole entry): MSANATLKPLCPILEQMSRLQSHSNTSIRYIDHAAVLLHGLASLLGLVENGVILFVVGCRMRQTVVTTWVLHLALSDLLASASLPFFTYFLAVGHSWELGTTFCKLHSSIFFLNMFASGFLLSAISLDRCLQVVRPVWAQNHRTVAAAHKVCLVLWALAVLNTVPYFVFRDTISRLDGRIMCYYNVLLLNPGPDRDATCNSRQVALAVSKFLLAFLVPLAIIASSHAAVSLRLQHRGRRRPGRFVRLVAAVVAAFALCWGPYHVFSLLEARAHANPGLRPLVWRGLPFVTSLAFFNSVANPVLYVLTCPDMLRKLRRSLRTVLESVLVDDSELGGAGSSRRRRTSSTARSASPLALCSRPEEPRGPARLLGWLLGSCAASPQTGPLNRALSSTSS
In short: (§1)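 Membranes from 293 cells stably expressing human DP₂ incubated with [³H]-PGD₂ and increasing compound concentrations. Membranes harvested and washed; bound [³H]-PGD₂ counted. IC₅₀ taken as concentration giving 50% inhibition of binding. Run without and with 0.2% human serum albumin. Values averaged from three experiments (five for the lead).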

[2] = molecular target: T1, Prostaglandin D2 receptor 2; test: Displacement of [3H]PGD2 from human CRTh2 receptor expressed in 293 cells by liquid scintillation counting in presence of 0.2 % HSA; assay type: cell-based, HEK293; in short: as §1

Row | SMILES | IC50 [1] | IC50 [2]
1 | CCN(Cc1cc(C(=O)O)ccc1-c1cc(CC(=O)O)ccc1OC)C(=O)OCc1ccccc1 | 8 nM | 254 nM
2 | CCN(Cc1cc(-c2cnc3ccccc3c2)ccc1-c1cc(CC(=O)O)ccc1OC)C(=O)C1CC1 | 7 nM | 52 nM
3 | CCN(Cc1cc(C(C)(C)O)ccc1-c1cc(CC(=O)O)ccc1OC)C(=O)OCc1ccccc1 | 12 nM | 24 nM

The next lines start with the values.

Row | IC50 [1] | IC50 [2] | SMILES
4 | 1 nM | 9 nM | CCN(Cc1cc(F)ccc1-c1cc(CC(=O)O)ccc1OC)C(=O)OCc1ccccc1
5 | 7 nM | 60 nM | CCN(Cc1cc(NC(C)=O)ccc1-c1cc(CC(=O)O)ccc1OC)C(=O)OCc1ccccc1
